Reference: ChEMBL document CHEMBL1126043, “Novel thiazolidine-2,4-diones as potent euglycemic agents” (1992)

Legend:
Type in all cases: functional
[1] = tested on: Mus musculus; test: In vivo euglycemic activity (administered by oral gavage) in C57/6J-ob/ob mice by normalization of blood glucose levels at a dose of 10 mg/kg.
Summary of the method: (§1)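 Mice bled from retro-orbital sinus into tubes with 2% sodium heparin for baseline glucose, then dosed by oral gavage once daily for 4 days in 0.25% (w/v) methylcellulose in water, no pH adjustment (0.1 mL per 20 g). Bled 24 h after fourth dose. Samples centrifuged 2 min at 10000g. Plasma glucose measured by hexokinase UV method. Results scaled to vehicle (0%) and ciglitazone 50 mg/kg (100%).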

[2] = tested on: Mus musculus; test: In vivo euglycemic activity (administered by oral gavage) in C57/6J-ob/ob mice by normalization of blood glucose levels at a dose of 0.5 mg/kg.; summary of the method: as §1
[3] = tested on: Mus musculus; test: In vivo euglycemic activity (administered by oral gavage) in C57/6J-ob/ob mice measured by normalization of blood glucose levels at a dose of 5 mg/kg.
[4] = tested on: Mus musculus; test: In vivo euglycemic activity of the compound (administered by oral gavage) in C57/6J-ob/ob mice is measured by normalization of blood glucose levels at a dose of 2.5(mg/kg); summary of the method: as §1
[5] = tested on: Mus musculus; test: In vivo euglycemic activity (administered by oral gavage) in C57/6J-ob/ob mice by normalization of blood glucose levels at a dose of 1 mg/kg.; summary of the method: as §1
[6] = tested on: Mus musculus; test: In vivo euglycemic activity of the compound (administered by oral gavage) in C57/6J-ob/ob mice is measured by normalization of blood glucose levels at a dose of 0.25(mg/kg); summary of the method: as §1

SMILES | Normalization [1] | Normalization [3] | Normalization [5] | further results
COc1ccccc1CCC(=O)c1ccc(CC2SC(=O)NC2=O)cc1 (configuration not stated) | 0% |  |  | 
O=C1NC(=O)C(Cc2ccc(C(=O)CCc3ccco3)cc2)S1 (configuration not stated) | 24% |  |  | 
Cc1oc(-c2ccccc2)nc1CCSc1ccc(CC2SC(=O)NC2=O)cc1 (configuration not stated) |  |  |  | Normalization [2]: 0%
Cc1oc(-c2ccccc2)nc1CN(C)C(=O)c1ccc(CC2SC(=O)NC2=O)cc1 (configuration not stated) |  | 83% |  | Normalization [4]: 0%
COc1ccc(CCC(=O)c2ccc(CC3SC(=O)NC3=O)cc2)cc1 (configuration not stated) | 50% |  |  | 
Cc1oc(-c2ccco2)nc1CCC(=O)c1ccc(CC2SC(=O)NC2=O)cc1 (configuration not stated) |  |  | 61% | 
Cc1ccc(-c2nc(CCC(=O)c3ccc(CC4SC(=O)NC4=O)s3)c(C)o2)cc1 (configuration not stated) |  |  | 100% | Normalization [2]: 27%
Cc1nc(-c2ccccc2)c(CCC(=O)c2ccc(CC3SC(=O)NC3=O)cc2)s1 (configuration not stated) |  | 61% |  | Normalization [4]: 0%
CCN(C(=O)Cc1nc(-c2ccccc2)oc1C)c1ccc(CC2SC(=O)NC2=O)cc1 (configuration not stated) |  | 25% |  | 
O=C1NC(=O)C(Cc2ccc(C(=O)/C=C/c3ccccc3C(F)(F)F)cc2)S1 (configuration not stated) | 57% | 39% |  | 
Cc1oc(-c2ccc(C(F)(F)F)cc2)nc1CCC(=O)c1ccc(/C=C2\SC(=O)NC2=O)cc1 |  |  | 58% | Normalization [2]: 28%
Cc1oc(-c2ccc(C(F)(F)F)cc2)nc1CCC(=O)c1ccc(CC2SC(=O)NC2=O)s1 (configuration not stated) |  |  | 78% | Normalization [2]: 27%
COc1ccc(-c2nc(CCC(=O)c3ccc(/C=C4\SC(=O)NC4=O)cc3)c(C)o2)cc1 |  |  | 62% | 
Cc1ccc(-c2nc(C/C=C/c3ccc(CC4SC(=O)NC4=O)s3)c(C)o2)cc1 (configuration not stated) |  |  | 98% | Normalization [2]: 73%; Normalization [6]: 64%; Normalization [4]: 90%
O=C1NC(=O)C(Cc2ccc(C(=O)Cc3ccccc3)cc2)S1 (configuration not stated) | 0% |  |  | 
CN(C)c1ccc(/C=C/C(=O)c2ccc(CC3SC(=O)NC3=O)cc2)cc1 (configuration not stated) | 17% |  |  | 
Cc1oc(-c2ccccc2)nc1CN(C(=O)c1ccc(CC2SC(=O)NC2=O)cc1)c1ccccc1 (configuration not stated) |  | 23% |  | 
Cc1oc(-c2ccc3ccccc3c2)nc1CCC(=O)c1ccc(/C=C2\SC(=O)NC2=O)cc1 |  |  | 90% | Normalization [2]: 38%
Cc1oc(-c2ccccc2)nc1CN(c1ccccc1)S(=O)(=O)c1ccc(CC2SC(=O)NC2=O)cc1 (configuration not stated) |  |  |  | Normalization [4]: 32%
Cc1ccc(-c2nc(CCC(=O)c3ccc(/C=C4\SC(=O)NC4=O)cc3)c(C)o2)o1 |  |  | 76% | Normalization [2]: 1%
Cc1ccccc1/C=C/C(=O)c1ccc(CC2SC(=O)NC2=O)cc1 (configuration not stated) | 21% |  |  | 
O=C1NC(=O)C(Cc2ccc(C(=O)/C=C/c3ccco3)cc2)S1 (configuration not stated) | 65% |  |  | 

SMILES | Normalization [1] | Normalization [3] | Normalization [5] | further results
Cc1ccc(-c2nc(CCC(=O)c3ccc(CC4SC(=O)NC4=O)s3)co2)cc1 (configuration not stated) |  |  | 10% | Normalization [4]: 0%
O=C1NC(=O)C(Cc2ccc(C(=O)/C=C/c3cccc(Cl)c3)cc2)S1 (configuration not stated) | 4% |  |  | 
O=C1NC(=O)C(Cc2ccc(C(=O)CCc3csc(-c4ccccc4)n3)cc2)S1 (configuration not stated) |  | 91% |  | Normalization [4]: 48%
Cc1oc(-c2ccccc2)nc1/C=C/C(=O)c1ccc(CC2SC(=O)NC2=O)cc1 (configuration not stated) | 59% | 100% |  | 
O=C1NC(=O)C(Cc2ccc(C(=O)/C=C/c3ccccc3Cl)cc2)S1 (configuration not stated) | 44% | 65% |  | 
O=C1NC(=O)C(Cc2ccc(C(=O)CCCc3ccccc3)cc2)S1 (configuration not stated) | 26% |  |  | 
CCc1ccc(CCC(=O)c2ccc(CC3SC(=O)NC3=O)cc2)nc1 (configuration not stated) | 41% | 0% |  | 
CCOC(=O)c1ccc(/C=C/C(=O)c2ccc(CC3SC(=O)NC3=O)cc2)cc1 (configuration not stated) | 4% |  |  | 
O=C1NC(=O)C(Cc2ccc(C(O)CCc3ccccc3)cc2)S1 (configuration not stated) | 89% | 47% |  | 
Cc1oc(-c2ccc(O)cc2)nc1CCC(=O)c1ccc(CC2SC(=O)NC2=O)cc1 (configuration not stated) |  |  | 0% | 
Cc1ccc(-c2nc(CCC(=O)c3ccc(CC4SC(=O)NC4=O)cc3)co2)cc1 (configuration not stated) |  |  |  | Normalization [2]: 0%; Normalization [6]: 15%
O=C1NC(=O)C(Cc2ccc(C(O)CCc3ccccn3)cc2)S1 (configuration not stated) | 13% |  |  | 
Cc1oc(-c2ccco2)nc1CCC(=O)c1ccc(/C=C2\SC(=O)NC2=O)cc1 |  |  | 55% | 
Cc1cc(-c2nc(CCC(=O)c3ccc(CC4SC(=O)NC4=O)cc3)c(C)o2)cc(C)c1O (configuration not stated) |  |  | 100% | Normalization [2]: 30%
Cc1oc(-c2ccc(Cl)cc2)nc1CCC(=O)c1ccc(CC2SC(=O)NC2=O)s1 (configuration not stated) |  |  | 51% | Normalization [4]: 100%
Cc1oc(-c2ccccc2)nc1CN(C)S(=O)(=O)c1ccc(CC2SC(=O)NC2=O)cc1 (configuration not stated) |  | 9% |  | 
Cc1oc(-c2ccccc2)nc1CC(=O)N(C)c1ccc(CC2SC(=O)NC2=O)cc1 (configuration not stated) |  | 9% |  | 
Cc1oc(-c2ccccc2)nc1CC(=O)Nc1ccc(CC2SC(=O)NC2=O)cc1 (configuration not stated) |  | 64% |  | Normalization [4]: 16%
O=C1NC(=O)C(Cc2ccc(C(=O)/C=C/c3ccc(Br)cc3)cc2)S1 (configuration not stated) | 28% |  |  | 
O=C1NC(=O)C(Cc2ccc(C(=O)/C=C/c3ccccc3Cc3ccccc3)cc2)S1 (configuration not stated) | 56% |  |  | 
Cc1oc(-c2ccccc2)nc1CNC(=O)c1ccc(CC2SC(=O)NC2=O)cc1 (configuration not stated) |  | 50% |  | Normalization [4]: 49%
Cc1oc(-c2ccccc2)nc1CC/C(=N\O)c1ccc(CC2SC(=O)NC2=O)cc1 (configuration not stated) |  | 100% | 99% | Normalization [2]: 0%

SMILES | Normalization [1] | Normalization [3] | Normalization [5] | further results
Cc1oc(-c2ccc3ccccc3c2)nc1CCS(=O)(=O)c1ccc(CC2SC(=O)NC2=O)cc1 (configuration not stated) |  | 0% |  | Normalization [4]: 0%
CO/N=C(\CCc1nc(-c2ccccc2)oc1C)c1ccc(CC2SC(=O)NC2=O)cc1 (configuration not stated) |  | 100% | 0% | 
Cc1oc(-c2ccc3ccccc3c2)nc1CCC(=O)c1ccc(CC2SC(=O)NC2=O)cc1 (configuration not stated) |  |  | 39% | 
Cc1oc(-c2ccccc2)nc1CCC(=O)c1ccc(CC2SC(=O)NC2=O)s1 (configuration not stated) |  | 100% | 37% | Normalization [4]: 99%
Cc1oc(-c2ccccc2)nc1CNS(=O)(=O)c1ccc(CC2SC(=O)NC2=O)cc1 (configuration not stated) |  | 0% |  | 
O=C1NC(=O)C(Cc2ccc(C(=O)/C=C/c3nc4ccccc4s3)cc2)S1 (configuration not stated) | 0% |  |  | 
Cc1oc(-c2ccccc2)nc1CCCc1ccc(CC2SC(=O)NC2=O)cc1 (configuration not stated) |  |  |  | Normalization [2]: 37%
O=C1NC(=O)C(Cc2ccc(C(=O)CCc3ccc(-c4ccccc4)cc3)cc2)S1 (configuration not stated) | 71% | 54% |  | 
Cc1oc(-c2ccccc2)nc1CCC(O)c1ccc(CC2SC(=O)NC2=O)s1 (configuration not stated) |  | 100% | 23% | 
Cc1oc(-c2ccccc2)nc1CCS(=O)(=O)c1ccc(CC2SC(=O)NC2=O)cc1 (configuration not stated) |  | 69% | 11% | 
Cc1ccc(-c2nc(CCC(=O)c3ccc(/C=C4\SC(=O)NC4=O)cc3)c(C)o2)cc1 |  |  | 0% | Normalization [2]: 27%
O=C1NC(=O)C(Cc2ccc(C(=O)CCc3coc(-c4ccccc4)n3)cc2)S1 (configuration not stated) |  |  |  | Normalization [2]: 30%; Normalization [6]: 52%
COc1ccc(/C=C/C(=O)c2ccc(CC3SC(=O)NC3=O)cc2)cc1 (configuration not stated) | 68% | 0% |  | 
O=C1NC(=O)C(Cc2ccc(C(=O)CCc3ccc(OCc4ccccc4)cc3)cc2)S1 (configuration not stated) | 45% |  |  | 
COc1ccc(-c2nc(CCC(=O)c3ccc(CC4SC(=O)NC4=O)cc3)c(C)o2)cc1 (configuration not stated) |  |  | 95% | Normalization [2]: 43%
Cc1ccc(-c2nc(CCC(=O)c3ccc(/C=C4\SC(=O)NC4=O)cc3)co2)cc1 |  |  | 53% | 
Cc1oc(-c2cccs2)nc1CCC(=O)c1ccc(/C=C2\SC(=O)NC2=O)cc1 |  |  | 100% | 
Cc1oc(-c2cccs2)nc1CCC(=O)c1ccc(CC2SC(=O)NC2=O)cc1 (configuration not stated) |  |  | 84% | Normalization [2]: 71%; Normalization [6]: 27%
Cc1oc(-c2ccccc2)nc1CC/C(=N\OCc1ccccc1)c1ccc(CC2SC(=O)NC2=O)cc1 (configuration not stated) |  | 17% |  | 
Cc1nc(-c2ccccc2)sc1CCC(=O)c1ccc(CC2SC(=O)NC2=O)cc1 (configuration not stated) |  | 75% |  | Normalization [4]: 33%
